Results published in ChEMBL document CHEMBL5724801, “EUbOPEN Chemogenomics Library - Multiplex” (2024).
Where “and” joins values, the source holds several entries; their conditions need not be identical. Equal entries are not always repeated.

Columns and labels:
Fibroblast = assay: Multiplex assay against human fibroblast; format: toxicity, cell-based
Procedure, shortened: (§1)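 Compound was added to live cells that had been stained at seeding with Hoechst33342, BioTracker Green Microtubule Cytoskeleton Dye, MitoTracker Red and Annexin V Alexa Fluor 680, and imaging followed on a CQ1 microscope at 37°C and 5% CO2. CellPathfinder machine-learning gating divided cells into Hoechst high-intensity objects or normal cells, normal cells into healthy, pyknosed or fragmented nuclei, and pyknosed cells into mitotic or apoptotic. Tubulin, mitochondrial-mass and membrane-permeability phenotypes are per cents of healthy-nucleus cells.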

HEK-293T = assay: Multiplex assay against HEK293T; format: toxicity, cell-based; conditions: human; procedure, shortened: as §1
[1] = 12 h, 1 µM, compound concentration 1 uM
[2] = 12 h, 10 µM, compound concentration 10 uM
[3] = 24 h, 1 µM, compound concentration 1 uM
[4] = 24 h, 10 µM, compound concentration 10 uM
[5] = 48 h, 1 µM, compound concentration 1 uM
[6] = 48 h, 10 µM, compound concentration 10 uM

## FC(F)(F)c1ccccc1-c1cc(C(F)(F)F)c2[nH]c(C3=NOC4(CCCCC4)C3)nc2c1
Fibroblast; [1]
  Population Apoptotic (%): 11.43% and 13.33%
  Population Fragmented Nuclei (%): 11.76% and 2.87%
  Population Healthy Nuclei (%): 56.56% and 79.89%
  Population Hoechst High Intensity Objects (%): 0%
  Population Membrane Permeable-Phenotype (%): 8% and 4.32%
  Population Mitochondria Different-Phenotype (%): 4.8% and 10.07%
  Population Mitotic Cells (%): 88.57% and 86.67%
  Population Normal (%): 100%
  Population Pyknosed Nuclei (%): 31.67% and 17.24%
  Population Tubulin-Different-Phenotype (%): 12.8% and 20.14%
  Total Cell Count: 221 and 174
Fibroblast; [2]
  Population Apoptotic (%): 7.62% and 14.29%
  Population Fragmented Nuclei (%): 10% and 8.05%
  Population Healthy Nuclei (%): 42.27% and 63.79%
  Population Hoechst High Intensity Objects (%): 0%
  Population Membrane Permeable-Phenotype (%): 12.9% and 5.41%
  Population Mitochondria Different-Phenotype (%): 19.35% and 15.32%
  Population Mitotic Cells (%): 92.38% and 85.71%
  Population Normal (%): 100%
  Population Pyknosed Nuclei (%): 47.73% and 28.16%
  Population Tubulin-Different-Phenotype (%): 30.11% and 51.35%
  Total Cell Count: 220 and 174
Fibroblast; [3]
  Population Apoptotic (%): 10.91% and 15.62%
  Population Fragmented Nuclei (%): 8.06% and 4.79%
  Population Healthy Nuclei (%): 69.76% and 78.19%
  Population Hoechst High Intensity Objects (%): 0%
  Population Membrane Permeable-Phenotype (%): 3.47% and 3.4%
  Population Mitochondria Different-Phenotype (%): 7.51% and 4.08%
  Population Mitotic Cells (%): 89.09% and 84.38%
  Population Normal (%): 100%
  Population Pyknosed Nuclei (%): 22.18% and 17.02%
  Population Tubulin-Different-Phenotype (%): 17.92% and 18.37%
  Total Cell Count: 248 and 188
Fibroblast; [4]
  Population Apoptotic (%): 13% and 17.86%
  Population Fragmented Nuclei (%): 7.66% and 9.09%
  Population Healthy Nuclei (%): 44.5% and 60.96%
  Population Hoechst High Intensity Objects (%): 0%
  Population Membrane Permeable-Phenotype (%): 7.53% and 4.39%
  Population Mitochondria Different-Phenotype (%): 25.81% and 29.82%
  Population Mitotic Cells (%): 87% and 82.14%
  Population Normal (%): 100%
  Population Pyknosed Nuclei (%): 47.85% and 29.95%
  Population Tubulin-Different-Phenotype (%): 69.89% and 65.79%
  Total Cell Count: 209 and 187
Fibroblast; [5]
  Population Apoptotic (%): 20.83% and 16.67%
  Population Fragmented Nuclei (%): 8.37% and 6.59%
  Population Healthy Nuclei (%): 82.51% and 86.81%
  Population Hoechst High Intensity Objects (%): 0%
  Population Membrane Permeable-Phenotype (%): 1.38% and 1.27%
  Population Mitochondria Different-Phenotype (%): 10.14% and 2.53%
  Population Mitotic Cells (%): 79.17% and 83.33%
  Population Normal (%): 100%
  Population Pyknosed Nuclei (%): 9.13% and 6.59%
  Population Tubulin-Different-Phenotype (%): 7.83% and 18.99%
  Total Cell Count: 263 and 182
Fibroblast; [6]
  Population Fragmented Nuclei (%): 9.33% and 11.92%
  Population Healthy Nuclei (%): 78.22% and 73.06%
  Population Hoechst High Intensity Objects (%): 0%
  Population Membrane Permeable-Phenotype (%): 0.57% and 4.26%
  Population Mitochondria Different-Phenotype (%): 13.64% and 7.8%
  Population Mitotic Cells (%): 96.43% and 55.17%
  Population Normal (%): 100%
  Population Pyknosed Nuclei (%): 12.44% and 15.03%
  Population Tubulin-Different-Phenotype (%): 38.64% and 60.99%
  Total Cell Count: 225 and 193
HEK-293T; [1]
  Population Apoptotic (%): 5.48% and 14.05%
  Population Fragmented Nuclei (%): 1.23% and 6.04%
  Population Hoechst High Intensity Objects (%): 0%
  Population Membrane Permeable-Phenotype (%): 0%
  Population Mitochondria Different-Phenotype (%): 43.68% and 36.84%
  Population Mitotic Cells (%): 94.52% and 85.95%
  Population Normal (%): 100%
  Population Pyknosed Nuclei (%): 45.06% and 81.21%
  Total Cell Count: 324 and 149
HEK-293T; [2]
  Population Apoptotic (%): 11.51% and 25.77%
  Population Fragmented Nuclei (%): 0.39% and 4.42%
  Population Hoechst High Intensity Objects (%): 0.78% and 0%
  Population Membrane Permeable-Phenotype (%): 0%
  Population Mitochondria Different-Phenotype (%): 32.17% and 18.18%
  Population Mitotic Cells (%): 88.49% and 74.23%
  Population Normal (%): 99.22% and 100%
  Population Pyknosed Nuclei (%): 54.51% and 85.84%
  Population Tubulin-Different-Phenotype (%): 40.87% and 45.45%
  Total Cell Count: 257 and 113
HEK-293T; [3]
  Population Apoptotic (%): 10.89% and 15.53%
  Population Fragmented Nuclei (%): 1.48% and 2.1%
  Population Hoechst High Intensity Objects (%): 0%
  Population Membrane Permeable-Phenotype (%): 0.93% and 5.41%
  Population Mitochondria Different-Phenotype (%): 18.75% and 24.32%
